In brackets after ≈: the same amount, converted by molar mass.
System: Mycobacterium tuberculosis variant bovis
Assay: Antimycobacterial activity against Mycobacterium bovis BCG Pasteur ATCC 35734 assessed as inhibition of bacterial growth measured after 7 days by resazurin dye based analysis
Assay type: functional
Settings: BCG Pasteur ATCC 35734, 168 h, time 7 day
Outline: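 Strains grown in 7H9 broth with 0.2% glycerol, 10% OADC and 0.05% Tween-80. Inoculum was about 5 × 10^5 CFU/mL, checked by plating on 7H10/OADC agar to be 3–8 × 10^5. Read at 2 days for M. smegmatis and 7 days for M. tuberculosis H37Ra, M. bovis and M. avium. Resazurin 30 μg/mL was then added for one further day. Values are averages of at least two experiments.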

Compound `CN1C(=O)[C@@H](c2cc(Cl)c(O)c(Cl)c2)NC(=O)[C@@H]2NC(=O)[C@@H](c3cc(Cl)c(O)c(Cl)c3)NC(=O)[C@H](NC(=O)C(=O)c3cc(Cl)c(O)c(Cl)c3)Cc3c[nH]c4cc(ccc34)-c3cc2cc(c3O)Oc2ccc(cc2)C[C@H]1C(=O)N[C@@H](C(=O)O)c1ccc(O)cc1` [ISOCOMPLESTATIN] has an MIC of 64 µg/mL (≈ 48.2 µM).
Work on `CN1C(=O)[C@@H]2NC(=O)[C@@H]3NC(=O)[C@@H](c4ccc(O)cc4)NC(=O)[C@H](NC(=O)C(N)c4ccc(O)cc4)Cc4c[nH]c5cc(ccc45)-c4cc3cc(c4O)Oc3ccc(cc3)C[C@H]1C(=O)N[C@@H](C(=O)O)c1ccc(O)c(c1)Oc1ccc2cc1` (stereo partly drawn) yielded an MIC of 8 µg/mL (≈ 7.14 µM).
With `NNC(=O)c1ccncc1` [ISONIAZID] the MIC was 0.13 µg/mL (≈ 0.948 µM).

— ChEMBL document CHEMBL5331111, “Synthetic Biology Facilitates Semisynthetic Development of Type V Glycopeptide Antibiotics Targeting Vancomycin-Resistant Enterococcus” (J Med Chem, 2023)
